Compound activity (PubChem)
Compounds with a hit are over-represented: about 1.4% of the library has one in this group of screens.
UBC9 SUMO inh: inhibitors of in vitro SUMOylation cascade, primary screen, biochemical, HTRF, uHTS. HTRF SUMOylation assay, SAE1/SAE2 + UBC9. 0.36% of 290,000 active. AID 2006, 2009. inhibition, % at 35 µM. SUMO-conjugating enzyme UBC9 (Homo sapiens), P63279; in the data active means inhibition above about 50%, passing the limit was not always enough
Target sequence (P63279 whole entry, looked up): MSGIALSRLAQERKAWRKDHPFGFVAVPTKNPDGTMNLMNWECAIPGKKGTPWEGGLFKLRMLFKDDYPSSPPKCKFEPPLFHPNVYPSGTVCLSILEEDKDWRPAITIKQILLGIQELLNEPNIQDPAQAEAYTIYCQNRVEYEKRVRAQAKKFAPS
UCH37 inh: inhibitors of human UCH37 deubiquitinase, primary screen, biochemical, Ub-AMC cleavage, fluorescence. purified proteasome/UCH37. inhibition, % (test concentration not listed). 0.33% of 330,000 active. AID 588478, 2011;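 active means mean inhibition over replicate wells above about 20%, limit read from the data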
Target sequence (Q9Y5K5 whole entry, looked up): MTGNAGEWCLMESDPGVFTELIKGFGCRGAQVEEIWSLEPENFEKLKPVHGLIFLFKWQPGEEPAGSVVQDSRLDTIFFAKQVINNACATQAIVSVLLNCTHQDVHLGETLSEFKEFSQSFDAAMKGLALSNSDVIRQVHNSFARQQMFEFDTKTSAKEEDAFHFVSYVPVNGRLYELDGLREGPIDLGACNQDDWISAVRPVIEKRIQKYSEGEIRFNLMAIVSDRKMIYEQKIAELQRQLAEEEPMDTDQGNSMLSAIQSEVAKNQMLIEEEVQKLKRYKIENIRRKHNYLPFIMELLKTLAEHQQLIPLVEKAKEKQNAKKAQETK
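assay system = human UCH37 enzyme supplied as purified proteasome complex | amount = proteasome at 0.15 nM in the dispensed enzyme solution | schedule = 30 min compound-proteasome preincubation then 25 min substrate reaction, room temperature | measured by = fluorescence, ex 355 nm, em 460 nm | benchmarks = no-proteasome wells (full inhibition) and compound-free wells (no inhibition)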
Neddylation inh: inhibitors of cullin neddylation, primary screen, biochemical, TR-FRET, uHTS, NAE and Ubc12. NEDD8-conjugating enzyme Ubc12 (Homo sapiens) + NEDD8-activating enzyme E1 regulatory …. inhibition, % at 25 µM. AID 651699, 2012. 0.58% of 360,000 active; in the data active means inhibition above about 36%
CTSL1 counter: Fasciola hepatica cathepsin L1 inhibitors, primary screen, counter-screen for PFM18AAP inhibitor project, biochemical, QFRET, fluorogenic peptide substrate. 0.49% of 300,000 active. inhibition, % at 5.96 µM. recombinant F. hepatica cathepsin L1, Z-Leu-Arg-MCA fluorescence. AID 1906, 2009;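 active means inhibition above the mean of all tested compounds plus 3 SD, set per screening campaign, cut at about 17% in these data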
Large screens that a line does not name were inactive.

Cc1cc(C)n2nc(C(=O)NCc3ccco3)cc2n1	Neddylation inh 51
CCOC(=O)COc1ccccc1/C=N\NC(=O)c1cc2c(ccc3ccccc32)o1	Neddylation inh 55 (not shown: UCH37 inh, CTSL1 counter)
CN(C)c1cccc(C(=O)n2cc(C(=O)c3cc(F)ccc3O)cn2)c1	none (not shown: Neddylation inh)
CCCCCCC(=O)Nc1c2c(nc3ccccc13)N(C)CC2	none (not shown: Neddylation inh)
CCOC(=O)C1=C(C)n2c(sc(=Cc3cccc([N+](=O)[O-])c3)c2=O)=NC1c1ccc(O)c(OC)c1 (stereo not given)	none (no result: UBC9 SUMO inh, Neddylation inh, CTSL1 counter)
O=[N+]([O-])c1ccc(-n2nnnc2-c2ccccc2)c([N+](=O)[O-])c1	CTSL1 counter 20
CSc1ccccc1NC(=O)c1cc2c(=O)n3ccccc3nc2s1	Neddylation inh 48
OC1CCCN(Cc2cccc3ccccc23)C1 (stereo not given)	none
CCOC(=O)c1c(CC(C)C)csc1N=CC1=C(O)CCCC1=O	none (no result: UBC9 SUMO inh, Neddylation inh, CTSL1 counter)
COC(CNC(=O)c1ccc2c3c(onc13)-c1ccccc1C2=O)OC	UCH37 inh 20
COC(=O)c1c(C)[nH]c(C=NNc2ccccc2)c1C	none (no result: UBC9 SUMO inh, Neddylation inh, CTSL1 counter)
N#C/C(N=Nc1ccccc1O)=N\Nc1ccccc1O	CTSL1 counter 34 (no result: UBC9 SUMO inh)
O=Cc1c[nH]c2ccc(C(=O)c3ccccc3)cc12	CTSL1 counter 18
COCCCNC(=S)N(CCO)Cc1cc2cc3c(cc2[nH]c1=O)OCCO3	none
Brc1ccc(C=NN2CCN(C3c4ccccc4-c4ccccc43)CC2)s1	none (no result: UBC9 SUMO inh, Neddylation inh, CTSL1 counter)
Cc1ccc(S(=O)(=O)N2CCOC2CNC(=O)C(=O)NCCc2c[nH]c3ccccc23)cc1 (stereo not given)	UCH37 inh 29
CCN(CC)c1ccc(C=NN2C(=O)c3ccccc3C2=O)c(O)c1	none (no result: UBC9 SUMO inh, Neddylation inh, CTSL1 counter)
Nc1nc(N)c(N=O)c(OCC2CCCCC2)n1	CTSL1 counter 104
COc1cc2[nH]c(=O)n(C3CCCCC3)c(=O)c2cc1OC	none
CCN(CC)CCNC(=O)c1cc2c(=O)n(C)c3ccccc3c2n1C	Neddylation inh 39
CCc1cc2c3c(c(=O)oc2cc1OC(C)C(=O)O)CCCC3 (stereo not given)	none (not shown: Neddylation inh)
Fc1cccc(CO/N=C/c2c(-c3ccccc3)nc3ccc(Cl)cn23)c1	none (no result: UCH37 inh)
COc1ccc(-c2nc(SCC(=O)Nc3cc(C)on3)n[nH]2)cc1	UBC9 SUMO inh 50
CCN(CC)CC(=O)Nc1cc(N(C)C)nc2ccccc12	none
COc1cccc(-c2nc(CS(=O)(=O)CC(=O)NCCCN3CCN(C)CC3)c(C)o2)c1	none
CC[C@@H]1C(c2ccccc2)=NN(c2ccccc2)[C@H]1C(=O)N1CCOC1=O	Neddylation inh 49 (not shown: UBC9 SUMO inh, CTSL1 counter)
CN(Cc1nccs1)C(=O)c1cc(COc2cccc3cnccc23)on1	Neddylation inh 57
CC1CC(C)CN(S(=O)(=O)c2cccc(C(=O)OCCN3CCCC3=O)c2)C1 (stereo not given)	CTSL1 counter 18
COc1ccc2oc(=O)c(C(=O)NCc3ccc4c(c3)OCO4)cc2c1	none
O=C(N/N=C/c1ccc2c(c1)OCO2)c1cc(-c2ccc(F)cc2)nc2ccccc12	none (not shown: UCH37 inh, Neddylation inh)
CC(=NNS(=O)(=O)c1ccc(C)cc1)c1ccc(C)o1	none (no result: UBC9 SUMO inh, Neddylation inh, CTSL1 counter)
C=CCN1C(=O)C2(C(C(=O)c3ccc(C)o3)=C(O)C(=O)N2CCCN2CCOCC2)c2ccccc21 (stereo not given)	none
COc1cccc(-c2nc(CS(=O)(=O)CC(=O)NCCCN3CC(C)CC(C)C3)c(C)o2)c1 (stereo not given)	CTSL1 counter 19
Cc1cc(=O)[nH]c(NN=Cc2sccc2C)n1	none (no result: UBC9 SUMO inh, Neddylation inh, CTSL1 counter)
CCN(CC)CCN(C(=O)c1ccc2c(c1)OCCO2)c1nc2cc3c(cc2s1)OCO3	none
O=C(CSc1nccc(=O)[nH]1)N1N=C2/C(=C/c3ccco3)CCCC2C1c1ccco1 (stereo not given)	CTSL1 counter 17
Cc1cc(C(=O)N2CCN(c3ncccc3C#N)CC2)no1	none
Cc1ccccc1-c1cc2c(c3c1ccn3C)C1CCC2O1 (stereo not given)	none (no result: UBC9 SUMO inh, UCH37 inh, CTSL1 counter)
Nc1ccc2nc3c(=O)n(CCc4ccccc4)c(=O)[nH]c3nc2c1	UBC9 SUMO inh 68
O=C(Nc1ccc(F)cc1)c1cccnc1NCCc1ccccc1	none
CCNc1oc(/C=C/c2ccc(OCC)cc2)nc1C#N	Neddylation inh 47
CCOC(=O)C1=C(COCCN)NC(C)=C(C(=O)OC)C1c1ccccc1Cl (stereo not given)	none (not shown: UBC9 SUMO inh, Neddylation inh)
Cc1ccnc(N/C=C(/NC(=O)c2ccccc2)C(=O)N/N=C\c2ccc(F)cc2)n1	CTSL1 counter 20 (no result: UCH37 inh)
COC(=O)C1=C(C)N(c2ccc(F)cc2)C(=O)C1	none
Cc1ccc(-n2ncc(C#N)c2N=CN2CCCCCC2)cc1	none (no result: UBC9 SUMO inh, Neddylation inh, CTSL1 counter)
